In the library only some 3.1% were active in any assay of this set; here they are far more common.
hERG rescue – hERG rescue from dofetilide block, primary screen, cell-based, CHO-hERG, FluxOR thallium flux, dofetilide IC70. Voltage-gated inwardly rectifying potassium channel KCNH2 (Homo sapiens), Q12809. dofetilide IC70 present. activation (rescue from dofetilide block), less the hit threshold, % at 10 µM. 310,000 compounds, 0.51% hits. AID 1511, 2009;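 active = activation above the mean of controls blocked by dofetilide plus 5 SD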;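 also: thallium influx through hERG after potassium depolarization seen as dye fluorescence rise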
KCNK9 block – KCNK9 potassium channel inhibitors, primary screen, HEK293 cells, thallium flux | Potassium channel subfamily K member 9 (Homo sapiens), Q9NPC2 | FluxOR thallium flux fluorescence; hits give low values | B-score at 10 µM | 310,000 compounds, 1.2% hits | AID 488922, 2010;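 active = ratio B-score over 3 SD below the library mean, with starting fluorescence within 5 SD of its mean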;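 also: negative B-score means less thallium flux so channel inhibition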
KCNQ1 pot – potentiators or activators of KCNQ1 channel, primary screen, cell-based, thallium flux, high-throughput; CHO-K1 KCNQ1, thallium flux FluxOR fluorescence; hits give high values; B-score at 10 µM; Potassium voltage-gated channel subfamily KQT member 1 (Homo sapiens), P51787; 310,000 compounds, 0.35% hits;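 active = fluorescence ratio B-score, a plate-corrected score, at least three library SD, with initial intensity B-score within 5 SD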
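System: CHO-K1 cells stably expressing KCNQ1 / Medium: assay buffer for compound exposure, DMSO matched across wells / Reagent: thallium- and potassium-containing depolarizing buffer / Compound: one concentration, matched DMSO / Incubation: 20 min compound pretreatment at room temperature / Measured by: kinetic FluxOR fluorescence, 10 s baseline plus 110 s post-stimulus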
KCNK3 block – human KCNK3 channel inhibitors, primary screen, CHO cells, FluxOR thallium flux, B-score; 340,000 compounds, 0.84% hits; B-score at 10 µM; FluxOR fluorescence; hits give low values;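 active = B-score under library mean minus 4 SD, starting fluorescence ratio at most library mean plus 5 SD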;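 also: more negative B-score means stronger inhibition of thallium flux through KCNK3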
Target sequence (O14649 whole entry, looked up): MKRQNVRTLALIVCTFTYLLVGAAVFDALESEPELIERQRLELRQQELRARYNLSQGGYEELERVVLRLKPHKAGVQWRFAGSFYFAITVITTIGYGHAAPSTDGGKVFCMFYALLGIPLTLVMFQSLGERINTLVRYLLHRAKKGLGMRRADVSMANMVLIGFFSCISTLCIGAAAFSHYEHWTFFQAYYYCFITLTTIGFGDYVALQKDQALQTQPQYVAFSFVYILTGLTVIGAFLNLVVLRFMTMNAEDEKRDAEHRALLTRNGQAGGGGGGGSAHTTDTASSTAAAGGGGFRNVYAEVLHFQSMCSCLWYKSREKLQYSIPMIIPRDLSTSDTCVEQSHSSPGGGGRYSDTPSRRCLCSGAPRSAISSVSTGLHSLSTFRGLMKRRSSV
KCNQ1 block – inhibitors of human KCNQ1 channel, primary screen, cell-based, thallium flux, high-throughput; Potassium voltage-gated channel subfamily KQT member 1 (Homo sapiens), P51787; CHO-K1 KCNQ1, FluxOR thallium flux fluorescence; hits give high values; B-score at 10 µM; 310,000 compounds, 1.3% hits; AID 2642, 2010;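 active = compounds whose thallium flux B-score, printed positive for inhibition, exceeds three library SD while starting fluorescence stays within three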;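 also: channel opened by potassium depolarization with thallium stimulus after 20 min compound exposure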
* = called active by the depositor; i = inactive; x = no result shown.

SMILES	hERG rescue	KCNK9 block	KCNQ1 pot	KCNK3 block	KCNQ1 block
Cc1cc(NC(=O)c2ccc(F)cc2)n(C)n1	-3	i	i	i	i
Oc1c(Br)cc(Br)cc1C=Nc1ccc2c(c1)OCCO2	-8	i	14*	i	i
CCOc1ccc(C2c3[nH]c4ccccc4c3CCN2CCCn2cccn2)cc1 (stereo not drawn)	-11	i	i	i	6*
CC1(C)SC(=S)N(/N=C/c2ccccc2)C1N(O)C(=O)Nc1ccc([N+](=O)[O-])cc1 (stereo not drawn)	5.8*	i	i	i	i
Cc1ccccc1N1CCN(C(=O)c2cc(C3CC3)nn2-c2ccccc2)CC1	x	x	x	-9*	x
O=C(OCCN1C(=O)c2ccccc2C1=O)c1cc(S(=O)(=O)N2CCOCC2)ccc1F	-9	i	i	i	i
O=C(NC(=S)Nc1ccc(Cl)cn1)c1cccs1	0	i	8*	i	i
C/C(=N\NC(=O)c1cc2ccccc2cc1O)c1ccc(C)o1	8.9*	i	26*	i	i
O=C1NC(=S)SC1=C1CCCCCC1	27*	i	63*	i	i
CCn1c(=O)n(CC)c2cc(N3CCCC3)c(NC(=O)c3cccc(Cl)c3)cc21	-9	i	i	i	i
COc1cccc(/C=N/n2c(SC)nnc2-c2ccccc2)c1O	2	i	15*	i	i
Cc1c(C(=O)N2CCN(S(=O)(=O)c3ccccc3F)CC2)oc2c(Cl)cccc12	x	x	x	i	x
Cn1nnnc1SCC(=O)NC1CCCc2ccccc21 (stereo not drawn)	6.3*	i	i	i	i
CCOc1ccc(-n2c(=S)sc3c(=O)n(-c4ccccc4)c(SC)nc32)cc1	-3	i	8*	i	i
CC1=C(C(=O)Nc2cccc(C(=O)NC(C)C)c2)SCCO1	-4	i	i	i	i
CCn1ncc(N2CCOCC2)c(Cl)c1=O	-10	i	i	i	i
CCCN1C(=O)/C(=C\C=C2/C=CN(CC)c3ccccc32)SC1=S	-14	i	i	i	i
COCCN1CC(=O)N2C(c3cccc(OC)c3)c3[nH]c4ccccc4c3C[C@H]2C1=O (stereo partly drawn)	-5	i	i	i	i
CC(C)CN(C(=O)c1cccc(Cl)c1)c1c(N)n(Cc2ccccc2)c(=O)[nH]c1=O	x	x	x	i	x
CCOC(=O)c1ccc(N2CCOCC2)c(NC(=O)c2ccc3c(c2)OCO3)c1	-9	i	i	i	i
COc1ccc(S(=O)(=O)Nc2cccc3c2O[C@H](CN(C)C(=O)Nc2ccc(C(F)(F)F)cc2)[C@@H](C)CN([C@H](C)CO)C3=O)cc1	x	x	x	i	x
O=[N+]([O-])c1ccc(N/N=C2\CC3CC=CC23)c([N+](=O)[O-])c1 (stereo not drawn)	-15	i	i	i	9*
CC(C)C(NC(=O)c1ccc(C(C)(C)C)cc1)C(=O)Nc1ccc(N2CCOCC2)cc1 (stereo not drawn)	x	x	x	i	x
Cc1c(/C=N/NC(=O)c2cccs2)c2ccccc2n1Cc1ccccc1Cl	-8	-7.7*	i	-9.3*	i
Cn1cnc2c(cnn2C)c1=N	x	x	x	i	x
SMILES	hERG rescue	KCNK9 block	KCNQ1 pot	KCNK3 block	KCNQ1 block
CCOC(=O)c1c(NC(=O)CSc2nnnn2CC)sc(C)c1C	-7	-7.7*	i	i	i
O=C(NC(=S)N1CCN(c2ccc(F)cc2)CC1)c1cccs1	15*	i	13*	i	i
Cc1csc(NC(=O)CSC2=NS(=O)(=O)c3cc(F)ccc3N2)n1	-8	i	i	i	i
CCC(C)Nc1nc(N)c([N+](=O)[O-])c(Nc2ccccc2OC)n1 (stereo not drawn)	-5	-7.9*	i	i	i
COc1ccc(CCNC(=O)CC(Cc2ccc(C)cc2)C(=O)O)cc1OC (stereo not drawn)	-3	i	i	i	i
CC(=O)[C@@]1(O)CC[C@H]2[C@@H]3CCC4=CC(=O)CC[C@]4(C)[C@H]3CC[C@@]21C	-3	i	i	i	i
Cc1ccc(CSc2ccc(S(=O)(=O)N3CCCC3)cn2)cc1	x	x	x	i	x
Cc1csc2c(N3CCCCC3)ncnc12	8.6*	i	i	i	i
COc1cc(C(=O)Nc2sc3c(c2C(=O)NCc2ccco2)CCCC3)cc(OC)c1OC	-10	i	i	i	i
O=C(N/C(=C/c1ccco1)C(=O)N1CCOCC1)c1ccccc1Br	-4	i	i	i	i
CCc1ccccc1N(C(=O)c1ccco1)C(C(=O)NC1CCCC1)c1cccnc1 (stereo not drawn)	-11	i	i	i	i
Nc1ccc(C23CC4CC(CC(CO)(C4)C2)C3)cc1	-8	i	i	i	i
Cc1ccc(C)n1-c1ccc(C(=O)N2CCC(C(N)=O)CC2)cc1	7.2*	i	i	i	i
Cc1ccc(NC(=S)NC(=O)c2sc3ccccc3c2Cl)c(C(=O)O)c1	8.6*	i	9*	x	i
C=CCSC(=C(C#N)C#N)c1cc2c([nH]1)CCCC2	-14	i	i	i	8*
NC(=O)COC(=O)c1ccc(Cl)c(S(=O)(=O)N(Cc2ccccc2)c2ccc(Cl)cc2)c1	-8	i	i	i	i
CC(=O)Nc1ccc(NC(=O)COC(=O)c2c3c(nc4ccccc24)CCN(Cc2ccccc2)C3)cc1	-8	i	i	i	i
S=C(Nc1ccccc1)Nc1cc(Cl)ccc1Oc1ccccc1	-7	i	i	i	9*
Cc1cccc(N2CCN(S(=O)(=O)c3ccc4c(c3)CC(C)N4C(=O)C3CC3)CC2)c1C (stereo not drawn)	-7	i	i	i	6*
O=[N+]([O-])c1cc([N+](=O)[O-])c2cc3ccccc3nc2c1	-1	i	i	i	i
Cc1cc(NC(=O)CSc2nc(C3CC3)nc3sc(C)c(C)c23)no1	5.9*	i	9*	i	i
CC1(C)[C@@H](O)CC[C@]2(C)C3C(O)C=C4[C@H]5C[C@@](C)(C(=O)O)CC[C@]5(C)CC[C@]4(C)[C@]3(C)CC[C@@H]12 (stereo partly drawn)	-9	i	13*	x	i
Cc1ccc(-n2c(SCc3ccc([N+](=O)[O-])cc3)nc3ccccc3c2=O)cc1	-12	i	i	i	i
CC(C)NS(=O)(=O)c1ccc(NC(=O)C(C)Oc2ccc(C(=O)c3ccccc3)cc2)cc1 (stereo not drawn)	-4	i	12*	i	i
CCOc1ccc2[nH]c(C(=O)N/N=C/c3ccccc3OC)cc2c1	-7	-7.9*	i	i	i
CCN(C(=O)Cn1nc(C)c([N+](=O)[O-])c1C)c1c(N)n(Cc2ccccc2)c(=O)[nH]c1=O	-17	i	i	i	i
